{"source": "ChEMBL document CHEMBL1649186", "about": "“Characterization of macrolide efflux pump mef subclasses detected in clinical isolates of Streptococcus pyogenes isolated between 1999 and 2005” (2009)", "format_in_all_cases": "functional", "key": {"Streptococcus pyogenes [1]": {"system": "Streptococcus pyogenes", "test": "Antimicrobial activity against Streptococcus pyogenes clinical isolate expressing mosaic variant of mef gene by broth microdilution method", "outline": "(§1)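 Clinical isolates were subcultured from -70°C or 4°C storage onto horse blood agar and grown overnight at 36°C in 5 to 6% CO2. MICs were then measured by CLSI broth microdilution. mef presence was screened by a TaqMan plus/minus assay, and the mef subclass was assigned by sequencing.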"}, "Streptococcus pyogenes [2]": {"system": "Streptococcus pyogenes", "test": "Antimicrobial activity against Streptococcus pyogenes clinical isolate expressing mef(E) gene by broth microdilution method", "outline": "as §1"}, "Streptococcus pyogenes [3]": {"system": "Streptococcus pyogenes", "test": "Antimicrobial activity against Streptococcus pyogenes clinical isolate expressing mef(A) gene by broth microdilution method", "outline": "as §1"}}}
{"smiles": "CCC[C@@H]1C[C@@H](C(=O)N[C@@H]([C@H]2O[C@H](SC)[C@H](O)[C@@H](O)[C@H]2O)[C@H](C)Cl)N(C)C1", "note": "[CLINDAMYCIN]", "values": [{"measurement": "MIC50", "setting": "Streptococcus pyogenes [1]", "result": 0.06, "unit": "µg/mL"}, {"measurement": "MIC90", "setting": "Streptococcus pyogenes [1]", "result": 0.06, "unit": "µg/mL"}, {"measurement": "MIC50", "setting": "Streptococcus pyogenes [2]", "result": 0.25, "unit": "µg/mL"}, {"measurement": "MIC90", "setting": "Streptococcus pyogenes [2]", "result": 0.25, "unit": "µg/mL"}, {"measurement": "MIC50", "setting": "Streptococcus pyogenes [3]", "result": 0.06, "unit": "µg/mL"}, {"measurement": "MIC90", "setting": "Streptococcus pyogenes [3]", "result": 0.25, "unit": "µg/mL"}]}
{"smiles": "CN(C)[C@@H]1C(O)=C(C(N)=O)C(=O)[C@@]2(O)C(O)=C3C(=O)c4c(O)cccc4[C@@](C)(O)[C@H]3C[C@@H]12", "note": "[TETRACYCLINE]", "values": [{"measurement": "MIC", "setting": "Streptococcus pyogenes [1]", "result": 32, "unit": "µg/mL"}, {"measurement": "MIC50", "setting": "Streptococcus pyogenes [1]", "result": 32, "unit": "µg/mL"}, {"measurement": "MIC90", "setting": "Streptococcus pyogenes [1]", "result": 32, "unit": "µg/mL"}, {"measurement": "MIC50", "setting": "Streptococcus pyogenes [2]", "result": 32, "unit": "µg/mL"}, {"measurement": "MIC90", "setting": "Streptococcus pyogenes [2]", "result": 32, "unit": "µg/mL"}, {"measurement": "MIC", "setting": "Streptococcus pyogenes [3]", "result": 0.25, "unit": "µg/mL"}, {"measurement": "MIC50", "setting": "Streptococcus pyogenes [3]", "result": 0.25, "unit": "µg/mL"}, {"measurement": "MIC90", "setting": "Streptococcus pyogenes [3]", "result": 0.25, "unit": "µg/mL"}]}
{"smiles": "CC[C@H]1OC(=O)[C@H](C)[C@@H](O[C@H]2C[C@@](C)(OC)[C@@H](O)[C@H](C)O2)[C@H](C)[C@@H](O[C@@H]2O[C@H](C)C[C@H](N(C)C)[C@H]2O)[C@](C)(O)C[C@@H](C)CN(C)[C@H](C)[C@@H](O)[C@]1(C)O", "note": "[AZITHROMYCIN]", "values": [{"measurement": "MIC", "setting": "Streptococcus pyogenes [1]", "result": 16, "unit": "µg/mL"}, {"measurement": "MIC50", "setting": "Streptococcus pyogenes [1]", "result": 16, "unit": "µg/mL"}, {"measurement": "MIC90", "setting": "Streptococcus pyogenes [1]", "result": 32, "unit": "µg/mL"}, {"measurement": "MIC50", "setting": "Streptococcus pyogenes [2]", "result": 8, "unit": "µg/mL"}, {"measurement": "MIC90", "setting": "Streptococcus pyogenes [2]", "result": 16, "unit": "µg/mL"}, {"measurement": "MIC50", "setting": "Streptococcus pyogenes [3]", "result": 8, "unit": "µg/mL"}, {"measurement": "MIC90", "setting": "Streptococcus pyogenes [3]", "result": 16, "unit": "µg/mL"}]}
{"smiles": "CC[C@H]1OC(=O)[C@H](C)[C@@H](O[C@H]2C[C@@](C)(OC)[C@@H](O)[C@H](C)O2)[C@H](C)[C@@H](O[C@@H]2O[C@H](C)C[C@H](N(C)C)[C@H]2O)[C@](C)(OC)C[C@@H](C)C(=O)[C@H](C)[C@@H](O)[C@]1(C)O", "note": "[CLARITHROMYCIN]", "values": [{"measurement": "MIC50", "setting": "Streptococcus pyogenes [1]", "result": 8, "unit": "µg/mL"}, {"measurement": "MIC90", "setting": "Streptococcus pyogenes [1]", "result": 8, "unit": "µg/mL"}, {"measurement": "MIC50", "setting": "Streptococcus pyogenes [2]", "result": 4, "unit": "µg/mL"}, {"measurement": "MIC90", "setting": "Streptococcus pyogenes [2]", "result": 8, "unit": "µg/mL"}, {"measurement": "MIC50", "setting": "Streptococcus pyogenes [3]", "result": 8, "unit": "µg/mL"}, {"measurement": "MIC90", "setting": "Streptococcus pyogenes [3]", "result": 16, "unit": "µg/mL"}]}
{"smiles": "CC[C@H]1OC(=O)[C@H](C)[C@@H](O[C@H]2C[C@@](C)(OC)[C@@H](O)[C@H](C)O2)[C@H](C)[C@@H](O[C@@H]2O[C@H](C)C[C@H](N(C)C)[C@H]2O)[C@](C)(O)C[C@@H](C)C(=O)[C@H](C)[C@@H](O)[C@]1(C)O", "note": "[ERYTHROMYCIN]", "values": [{"measurement": "MIC", "setting": "Streptococcus pyogenes [1]", "result": 8, "unit": "µg/mL"}, {"measurement": "MIC50", "setting": "Streptococcus pyogenes [1]", "result": 8, "unit": "µg/mL"}, {"measurement": "MIC90", "setting": "Streptococcus pyogenes [1]", "result": 16, "unit": "µg/mL"}, {"measurement": "MIC50", "setting": "Streptococcus pyogenes [2]", "result": 8, "unit": "µg/mL"}, {"measurement": "MIC90", "setting": "Streptococcus pyogenes [2]", "result": 16, "unit": "µg/mL"}, {"measurement": "MIC50", "setting": "Streptococcus pyogenes [3]", "result": 16, "unit": "µg/mL"}, {"measurement": "MIC90", "setting": "Streptococcus pyogenes [3]", "result": 16, "unit": "µg/mL"}]}
